A selection: hits, their analogues and other compounds. The true share with any hit is near 1.7%.
EBV gp42 block: blocks Epstein-Barr virus glycoprotein 42 binding; Q1HVG2; Fluorescence polarization binding assay, mP read-out; inhibition, % (tested at 21.74 µM); 0.42% of 220,000 active; AID 1085; in the data active = inhibition above about 50%
Target sequence (Q1HVG2 whole entry, looked up): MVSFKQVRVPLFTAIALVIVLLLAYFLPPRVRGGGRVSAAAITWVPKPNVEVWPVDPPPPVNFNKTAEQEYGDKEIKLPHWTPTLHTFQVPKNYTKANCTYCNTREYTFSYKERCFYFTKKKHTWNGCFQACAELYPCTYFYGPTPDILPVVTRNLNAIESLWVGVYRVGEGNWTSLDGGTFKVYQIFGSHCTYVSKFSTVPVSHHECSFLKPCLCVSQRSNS
HCV core dimer: HCV core protein dimerization inhibition. inhibition, % at 5 µM. 0.33% of 300,000 active. TR-FRET GST/Flag-core106 dimerization, 1536-well;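 active = inhibition above the mean of all tested compounds plus 3 SD, set per screening campaign, cut at about 45% in these data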
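test system = GST/Flag-tagged HCV core106 proteins | probe or stimulus = Eu donor and XL665 acceptor anti-tag antibodies | times = compound-protein-antibody incubation 4 h at 22.5 °C | signal = TR-FRET, excitation 340 nm, emission 617 and 671 nm | measure = percent inhibition of core106 dimerization signal | controls = wells lacking GST-core106 and wells with excess unlabelled core106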
EBNA-1 inh: blocks EBNA-1 binding to DNA; EBNA-1 DNA binding, fluorescence polarization; inhibition, % at 14.8 µM; AID 1950; 0.34% of 300,000 active; in the data active = inhibition above about 28%
HCV NS3 hel inh: inhibitors of Hepatitis C virus NS3 helicase; NS3 helicase DNA unwinding, Cy5 molecular beacon fluorescence; inhibition, % at 10.9 µM; 0.56% of 290,000 active; AID 1800;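 active = inhibition above the mean of all tested compounds plus 3 SD, set per campaign, cut at about 35% in these data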
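Material: hepatitis C virus NS3 helicase domain fragment enzyme; measured by: Cy5 fluorescence, 0 and 60 min reads; control set: DMSO and thioflavine S; incubation: 60 min unwinding reaction at 25 °C after ATP addition; read-out basis: % inhibition from 60/0 min fluorescence ratio, DMSO 0%, thioflavine S 100%; repeats: singlicate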
ZTA counter: counter-screen for EBNA-1 inhibitors: inhibitors of Epstein-Barr virus ZTA | 0.15% of 320,000 active | ZTA-DNA binding, fluorescence polarization | inhibition, % at 11 µM | AID 2234 | P03206; in the data active = inhibition above about 33%
Target sequence (P03206 whole entry, looked up): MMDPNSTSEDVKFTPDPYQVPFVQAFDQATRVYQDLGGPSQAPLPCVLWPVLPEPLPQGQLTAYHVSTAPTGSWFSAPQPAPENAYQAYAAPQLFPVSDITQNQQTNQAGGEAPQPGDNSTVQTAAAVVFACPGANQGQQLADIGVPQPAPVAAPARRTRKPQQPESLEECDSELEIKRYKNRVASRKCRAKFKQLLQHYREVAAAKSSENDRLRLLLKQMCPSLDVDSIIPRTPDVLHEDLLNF
MEX-5 binding: C. elegans MEX-5 TCR-2 RNA binding activity | Q9XUB2 | MEX-5/FITC-TCR2 RNA binding, fluorescence polarization; stronger effect = lower value | activity score (negative = inhibition of binding), % at 10 µM | 0.38% of 300,000 active | AID 1832;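 active = inhibition past about -25% in most replicates, and total fluorescence under double the plate's negative control median, limit read from the data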
NS3 hel confirm: HCV NS3 helicase inhibition, confirmation assay; NS3 helicase DNA unwinding, Cy5 molecular beacon fluorescence; shares compounds with HCV NS3 hel inh; inhibition, % at 10.9 µM; 31% of 1,600 active; AID 1943;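 active = inhibition above the mean of all tested compounds plus 3 SD, cutoff set per campaign, cut at about 36% in these data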
FID counter trip: displaces DNA intercalator in HCV helicase counter-screen; shares compounds with HCV NS3 hel inh; DNA fluorescent intercalator displacement, fluorescence; inhibition, % at 7.9 µM; 4% of 1,600 active; AID 1945; in the data active = inhibition above about 37%;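 also: higher means more displacement of ethidium bromide from the DNA hairpin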
DNA FID DR: DNA intercalator displacement in dose response; IC50, µM; AID 2172; shares compounds with HCV NS3 hel inh; 120 tested, under 10 active; fluorescent intercalator displacement from DNA, fluorescence; call rule not given here
Large screens that a line does not name were inactive (follow-up assays come after a bar, where shown).

O=C(NC(Cc1ccccc1)C(=O)O)/C(=C\c1ccc(Br)cc1)NC(=O)c1ccc(Br)o1 (stereo unspecified)	none (no result: EBV gp42 block)
COc1cc(/C=N/NC(=O)[C@H](Cc2c[nH]c3ccccc23)NC(=O)OCC(C)C)cc([N+](=O)[O-])c1O	HCV NS3 hel inh 50 | NS3 hel confirm 59 | FID counter trip inactive
Cc1ccc(/C(O)=C2/C(=O)C(=O)N(c3ccccn3)C2c2cccc([N+](=O)[O-])c2)cc1 (stereo unspecified)	HCV NS3 hel inh 48.4 (no result: EBV gp42 block) | NS3 hel confirm inactive | FID counter trip inactive
Cc1ccc(N2C(=O)CC(N(O)C3CC(=O)N(c4ccc(C)cc4)C3=O)C2=O)cc1 (stereo unspecified)	HCV NS3 hel inh 37.5 | NS3 hel confirm inactive | FID counter trip inactive
Cc1ccc(S(=O)(=O)Nc2nc3ccccc3nc2NCc2ccco2)cc1	HCV NS3 hel inh 36 | NS3 hel confirm 40 | FID counter trip inactive
CCOC(=O)C1=C(COC(=O)c2cc(OC)c(OC)cc2[N+](=O)[O-])NC(=O)NC1C (stereo unspecified)	none (no result: EBV gp42 block, HCV NS3 hel inh)
O=c1oc2cc(OCCO)ccc2c2c1CCCC2	none (no result: EBV gp42 block)
COC(=O)c1ccc(C2/C(=C(\O)c3ccc4c(c3)OCCO4)C(=O)C(=O)N2CCCN2CCOCC2)cc1 (stereo unspecified)	none (no result: EBV gp42 block)
CC(C)(C)C(=O)C[n+]1ccc(C(N)=O)cc1	HCV NS3 hel inh 47 | NS3 hel confirm inactive | FID counter trip inactive
COc1cccc(CNCCc2c[nH]c3ccccc23)c1OCc1ccc(F)cc1	none
CC(=O)C1=C(C)NC(SCc2cccc3ccccc23)=C(C#N)C1c1ccco1 (stereo unspecified)	HCV NS3 hel inh 37.6 | NS3 hel confirm inactive | FID counter trip inactive
N[C@@H](C(=O)N[C@@H]1C(=O)N2C(C(=O)O)=C(Cl)CS[C@H]12)c1ccccc1	none
O=C1Nc2ccc(F)cc2C12Nc1ccccc1-c1nnc(SCc3ccccc3F)nc1O2 (stereo unspecified)	none
Cc1ccc(C(=O)C2=C(O)C(=O)N(Cc3cccnc3)C2c2ccc(Br)cc2)o1 (stereo unspecified)	HCV NS3 hel inh 40 (no result: EBV gp42 block) | NS3 hel confirm inactive | FID counter trip inactive
O=C(O)CCN1C(=O)/C(=C2\C(=O)N(Cc3ccccc3Cl)c3ccccc32)SC1=S	HCV NS3 hel inh 44 (no result: EBV gp42 block, HCV core dimer, EBNA-1 inh, ZTA counter) | NS3 hel confirm 91 | FID counter trip inactive | DNA FID DR inactive
Cc1ccc(S(=O)(=O)NC(=O)c2cc(C)n(-c3ccc(N(C)C)cc3)c2C)cc1	HCV NS3 hel inh 42 | NS3 hel confirm inactive | FID counter trip inactive
N#C/C(=C\c1ccc(OCc2cccc(C(=O)O)c2)cc1)C(=O)NCc1ccco1	none (no result: MEX-5 binding)
O=C1CC(Nc2ccc(N3CCOCC3)cc2)C(=O)N1c1cccc(C(F)(F)F)c1 (stereo unspecified)	HCV NS3 hel inh 48.3 | NS3 hel confirm inactive | FID counter trip inactive
CNc1ccc(Br)cc(C(=O)/C=C/c2cccc(OC)c2OC)c1=O	none
O=C(Nc1nccs1)c1cc(-c2ccccc2)nc2ccccc12	none
O=S(=O)(c1ccc(Br)c2ccccc12)N1CCCC1	none (no result: EBV gp42 block)
NC(=O)C[n+]1ccc(/C=N/O)cc1	none
CCOC(=O)c1cccc(C2=CC(=O)C[C@H](c3ccc(OC)c(OC)c3)C2)c1	none (no result: EBV gp42 block, HCV core dimer, EBNA-1 inh, HCV NS3 hel inh, MEX-5 binding)
COc1cc(/C=C2\SC(=O)N(CC(=O)Nc3ccc(C)cc3)C2=O)cc(Cl)c1OCC(=O)O	HCV NS3 hel inh 43 (no result: EBV gp42 block) | NS3 hel confirm 62 | FID counter trip inactive
COc1ccc(CC(=O)Nc2ccc(F)c(F)c2F)cc1S(=O)(=O)N1CCOCC1	none (no result: EBV gp42 block, HCV core dimer, EBNA-1 inh, HCV NS3 hel inh, MEX-5 binding)
CC(C)Cn1c(SCC(=O)c2ccc(Cl)s2)nnc1-c1ccco1	HCV NS3 hel inh 39 | NS3 hel confirm inactive | FID counter trip inactive
CC(C)Cc1ccc(C(C)C(N)=NCCc2ccccc2)cc1 (stereo unspecified)	none (no result: EBV gp42 block, HCV core dimer, EBNA-1 inh, ZTA counter)
CCN(CCNCC(O)COCc1ccc(Cl)cc1)c1cccc(C)c1 (stereo unspecified)	none
CCN(CC)CCNC(=O)c1cn(CC)c2cc(N3CCN(C)CC3)c(F)cc2c1=O	none (no result: EBV gp42 block)
COc1ccc2nc3ccccc3nc2c1N	HCV NS3 hel inh 50 | NS3 hel confirm inactive | FID counter trip inactive
CN1C(=O)N(C)C2(c3ccccc3)Nn3c(s/c(=C/c4ccccc4F)c3=O)=NC12c1ccccc1 (stereo unspecified)	none
Cc1ccc(NC(=O)CCNC(=O)c2ccc(Br)cc2)nc1	none (no result: EBV gp42 block)
COCCCNC(=O)Cn1cc(/C=C(\C#N)C(=O)NC2CC2)c2ccccc21	none (no result: EBV gp42 block)
O=C(/C=C/c1ccco1)Nc1nc(-c2ccc(F)c(F)c2)cs1	HCV NS3 hel inh 54 | NS3 hel confirm inactive | FID counter trip inactive
